# Laboratory results: ChEMBL document CHEMBL4130527, “New Scaffold for Angiogenesis Inhibitors Discovered by Targeted Chemical Transformations of Wondonin Natural Products” (ACS Med Chem Lett, 2017)
# The source made the active and inactive calls. The calls are words filed in the database; no cut-off is given here.
# Tests used:
# HUVEC [1] = assay: Growth inhibition of HUVEC after 24 hrs in presence of VEGF by MTT assay; type: cell-based; conditions: Homo sapiens
# Outline: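 HUVECs exposed to compound in the presence of VEGF (50 ng/mL) for 24 h, with growth read by MTT assay. Value is the mean IC50 from triplicate experiments.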
# HUVEC [2] = assay: Antiangiogenic activity in HUVEC assessed as inhibition of VEGF-induced capillary tube formation after 8 hrs by matrigel based inverted microscopic analysis; type: functional, cell-based; conditions: Homo sapiens
# Outline: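 HUVECs treated with compound with or without VEGF (50 ng/mL) for 8 h. Intact tubes counted under a microscope, and IC50 calculated against control. Value is the mean IC50 from triplicate experiments.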
# [3] = Apparent permeability from apical to basolateral side in MDCK cells at 10 uM by LC-MS/MS analysis; type: ADME, cell-based, Canis lupus familiaris; conditions: dog
# Outline: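 Apparent permeability coefficient (Papp, A-B) measured across MDCK cell monolayers.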
# [4] = Metabolic stability in human liver microsomes assessed as parent compound remaining at 1 uM preincubated for 5 mins followed by NADPH addition measured after 30 mins by LC-MS/MS analysis; type: ADME, microsome; conditions: read-out: Stability
# Outline: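 Parent compound remaining after 30 min incubation with human liver microsomes.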
# [5] = target: Vascular endothelial growth factor receptor 2 (Homo sapiens) (UniProt P35968); assay: Inhibition of VEGFR2 in HUVEC assessed as decrease in VEGF-induced FAK phosphorylation at Tyr397 residues pretreated for 30 mins followed by VEGF stimulation for 20 mins by Western blot analysis; type: cell-based
# Outline: (§1)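 HUVECs pretreated with various compound concentrations for 30 min, then stimulated with VEGF (50 ng/mL) for 20 min. Phosphoproteins detected by immunoblot, with β-actin as loading control.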
# HUVEC [6] = assay: Inhibition of integrin in HUVEC assessed as decrease in VEGF-induced SRC/FAK phosphorylation pretreated for 30 mins followed by VEGF stimulation for 20 mins by Western blot analysis; type: cell-based; conditions: Homo sapiens; outline: as §1
# [7] = target: Casein kinase I isoform alpha (Homo sapiens) (UniProt P48729); assay: Inhibition of human wild type partial length CSNK1A1 (M1 to L301 residues) expressed in mammalian expression system at 10 uM by Kinomescan method relative to control
# Outline: (§2)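 Compound tested at 10 μM in a KINOMEscan binding panel of 30 kinases. Activity taken from binding between each kinase and its corresponding ligand.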
# Danio rerio [8] = species: Danio rerio; assay: Toxicity in transgenic zebrafish flk:EGFP embryo model of DR-mimic hyaloid vessels in larval eye lenses measured 6 days post fertilization; type: organism-based; conditions: in vivo, 144 h
# [9] = target: Vascular endothelial growth factor receptor 2 (Homo sapiens) (UniProt P35968); assay: Inhibition of VEGF-induced VEGFR2 phosphorylation at Tyr1175 residues in HUVEC pretreated for 30 mins followed by VEGF stimulation for 20 mins by Western blot analysis; type: cell-based; outline: as §1
# [10] = target: Vascular endothelial growth factor receptor 2 (Homo sapiens) (UniProt P35968); assay: Inhibition of VEGFR2 in HUVEC assessed as decrease in VEGF-induced PI3K phosphorylation at Tyr458 residues pretreated for 30 mins followed by VEGF stimulation for 20 mins by Western blot analysis; type: cell-based; outline: as §1
# [11] = target: Dual specificity mitogen-activated protein kinase kinase 1 (Homo sapiens) (UniProt Q02750); assay: Inhibition of human wild type partial length MEK1 (M1 to V393 residues) expressed in mammalian expression system at 10 uM by Kinomescan method relative to control; outline: as §2
# HUVEC [12] = assay: Antimigratory activity in HUVEC after 24 hrs by inverted phase contrast light microscopic analysis; type: functional, cell-based; conditions: Homo sapiens
# Outline: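 Migrated HUVECs counted and compared with VEGF-treated control groups. Statistics by ANOVA with Tukey's test, n = 3.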
# [13] = target: Vascular endothelial growth factor receptor 2 (Homo sapiens) (UniProt P35968); assay: Inhibition of VEGFR2 in HUVEC assessed as decrease in VEGF-induced AKT phosphorylation at […] residues pretreated for 30 mins followed by VEGF stimulation for 20 mins by Western blot analysis; type: cell-based; outline: as §1
# [14] = Stability in human plasma assessed as parent compound remaining at 10 uM after 30 mins by LC-MS/MS analysis; type: ADME, cell-free; conditions: read-out: Stability
# Outline: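 Parent compound remaining after 30 min incubation in human plasma.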
# [15] = target: Vascular endothelial growth factor receptor 2 (Homo sapiens) (UniProt P35968); assay: Inhibition of VEGFR2 in HUVEC assessed as decrease in VEGF-induced eNOS phosphorylation at Ser1177 residues pretreated for 30 mins followed by VEGF stimulation for 20 mins by Western blot analysis; type: cell-based; outline: as §1
# [16] = target: T1, Protein kinase C iota type (Homo sapiens) (UniProt P41743); assay: Inhibition of human wild type partial length PRKCI (H215 to V587 residues) expressed in mammalian expression system at 10 uM by Kinomescan method relative to control; outline: as §2
# T1 sequence (whole entry): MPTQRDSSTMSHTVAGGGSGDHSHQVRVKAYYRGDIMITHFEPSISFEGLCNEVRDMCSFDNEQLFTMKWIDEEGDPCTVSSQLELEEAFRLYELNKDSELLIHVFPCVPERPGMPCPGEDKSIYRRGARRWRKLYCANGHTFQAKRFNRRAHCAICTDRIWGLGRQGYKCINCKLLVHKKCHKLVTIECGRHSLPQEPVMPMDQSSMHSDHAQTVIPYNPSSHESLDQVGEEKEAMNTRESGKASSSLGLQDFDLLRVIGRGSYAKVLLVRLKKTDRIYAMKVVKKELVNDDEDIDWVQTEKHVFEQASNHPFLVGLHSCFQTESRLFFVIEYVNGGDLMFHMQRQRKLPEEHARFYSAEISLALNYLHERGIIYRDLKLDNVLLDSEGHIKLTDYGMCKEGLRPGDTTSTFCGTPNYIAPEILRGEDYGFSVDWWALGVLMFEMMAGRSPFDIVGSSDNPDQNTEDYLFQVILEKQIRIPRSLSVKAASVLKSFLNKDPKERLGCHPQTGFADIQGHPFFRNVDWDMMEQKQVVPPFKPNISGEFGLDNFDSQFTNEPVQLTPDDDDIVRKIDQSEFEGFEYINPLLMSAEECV
# Danio rerio [17] = species: Danio rerio; assay: Antiangiogenic activity in transgenic zebrafish flk:EGFP embryo model of DR-mimic hyaloid vessels in larval eye lenses assessed as inhibition of high glucose induced increase in hyaloid vessel diameter pretreated with glucose 3 days post fertilization for 3 days followed by compound addition measured 6 days post fertilization by fluorescence microscopy; type: functional, organism-based
# Outline: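 Transgenic flk:EGFP zebrafish embryos at 3 dpf exposed to 130 mM glucose for 3 days to induce DR-mimic hyaloid vessels, with compound at varying concentrations. Hyaloid vessel diameter measured near the optic disc in isolated eye lenses; primary branch number compared with high-glucose controls. ANOVA with Tukey's test, n = 3.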
# [18] = target: Vascular endothelial growth factor receptor 2 (Homo sapiens) (UniProt P35968); assay: Inhibition of VEGFR2 in HUVEC assessed as decrease in VEGF-induced AKT phosphorylation at Thr308 residues pretreated for 30 mins followed by VEGF stimulation for 20 mins by Western blot analysis; type: cell-based; outline: as §1
# [19] = target: Vascular endothelial growth factor receptor 2 (Homo sapiens) (UniProt P35968); assay: Inhibition of VEGFR2 in HUVEC assessed as decrease in VEGF-induced SRC phosphorylation pretreated for 30 mins followed by VEGF stimulation for 20 mins by Western blot analysis; type: cell-based; outline: as §1
# Sequence of Vascular endothelial growth factor receptor 2 (Homo sapiens) (P35968 whole entry, the tested form may be a part): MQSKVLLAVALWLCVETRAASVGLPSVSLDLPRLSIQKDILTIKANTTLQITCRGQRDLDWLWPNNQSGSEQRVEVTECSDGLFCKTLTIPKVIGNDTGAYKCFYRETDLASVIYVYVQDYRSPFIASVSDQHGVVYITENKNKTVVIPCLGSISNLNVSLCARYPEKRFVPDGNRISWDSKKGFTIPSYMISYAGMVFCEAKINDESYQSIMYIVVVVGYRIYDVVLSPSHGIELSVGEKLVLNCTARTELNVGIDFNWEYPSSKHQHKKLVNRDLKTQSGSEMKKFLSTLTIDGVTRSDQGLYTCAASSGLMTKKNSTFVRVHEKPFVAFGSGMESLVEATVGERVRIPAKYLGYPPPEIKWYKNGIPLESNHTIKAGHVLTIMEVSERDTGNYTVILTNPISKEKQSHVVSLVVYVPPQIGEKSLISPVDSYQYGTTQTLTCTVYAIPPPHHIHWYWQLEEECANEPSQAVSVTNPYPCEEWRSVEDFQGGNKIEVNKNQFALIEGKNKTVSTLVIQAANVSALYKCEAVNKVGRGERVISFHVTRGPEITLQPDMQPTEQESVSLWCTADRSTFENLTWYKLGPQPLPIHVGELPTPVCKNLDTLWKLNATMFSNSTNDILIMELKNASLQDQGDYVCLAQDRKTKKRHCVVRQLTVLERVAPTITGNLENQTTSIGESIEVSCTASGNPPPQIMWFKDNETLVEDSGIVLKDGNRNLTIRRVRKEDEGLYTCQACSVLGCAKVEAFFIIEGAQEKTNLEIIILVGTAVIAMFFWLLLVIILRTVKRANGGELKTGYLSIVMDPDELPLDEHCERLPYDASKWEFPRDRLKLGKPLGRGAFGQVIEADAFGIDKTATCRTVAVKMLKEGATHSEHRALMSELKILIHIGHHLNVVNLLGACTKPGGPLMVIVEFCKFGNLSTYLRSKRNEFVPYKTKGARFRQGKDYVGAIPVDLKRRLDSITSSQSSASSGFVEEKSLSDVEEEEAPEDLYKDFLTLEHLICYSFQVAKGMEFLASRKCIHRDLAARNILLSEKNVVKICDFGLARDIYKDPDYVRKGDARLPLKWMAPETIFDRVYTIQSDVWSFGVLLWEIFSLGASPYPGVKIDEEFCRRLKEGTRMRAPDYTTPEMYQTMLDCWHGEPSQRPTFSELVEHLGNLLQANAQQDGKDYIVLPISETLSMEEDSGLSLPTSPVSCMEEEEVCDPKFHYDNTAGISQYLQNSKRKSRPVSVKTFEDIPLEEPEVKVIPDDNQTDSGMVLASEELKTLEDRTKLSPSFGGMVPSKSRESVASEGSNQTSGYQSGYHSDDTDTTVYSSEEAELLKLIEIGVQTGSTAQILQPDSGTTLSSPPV
# Sequence of Casein kinase I isoform alpha (Homo sapiens) (P48729 2-337 limits assumed): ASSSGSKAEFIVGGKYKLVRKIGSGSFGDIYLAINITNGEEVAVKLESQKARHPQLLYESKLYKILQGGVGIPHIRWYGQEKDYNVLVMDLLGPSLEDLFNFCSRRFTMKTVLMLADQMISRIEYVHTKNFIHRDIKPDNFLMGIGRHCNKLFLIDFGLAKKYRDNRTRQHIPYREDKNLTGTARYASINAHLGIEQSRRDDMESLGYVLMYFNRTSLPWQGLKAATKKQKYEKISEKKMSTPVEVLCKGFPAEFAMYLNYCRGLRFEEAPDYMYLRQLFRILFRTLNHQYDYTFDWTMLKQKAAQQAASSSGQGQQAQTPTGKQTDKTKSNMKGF
# Sequence of Dual specificity mitogen-activated protein kinase kinase 1 (Homo sapiens) (Q02750 whole entry, the tested form may be a part): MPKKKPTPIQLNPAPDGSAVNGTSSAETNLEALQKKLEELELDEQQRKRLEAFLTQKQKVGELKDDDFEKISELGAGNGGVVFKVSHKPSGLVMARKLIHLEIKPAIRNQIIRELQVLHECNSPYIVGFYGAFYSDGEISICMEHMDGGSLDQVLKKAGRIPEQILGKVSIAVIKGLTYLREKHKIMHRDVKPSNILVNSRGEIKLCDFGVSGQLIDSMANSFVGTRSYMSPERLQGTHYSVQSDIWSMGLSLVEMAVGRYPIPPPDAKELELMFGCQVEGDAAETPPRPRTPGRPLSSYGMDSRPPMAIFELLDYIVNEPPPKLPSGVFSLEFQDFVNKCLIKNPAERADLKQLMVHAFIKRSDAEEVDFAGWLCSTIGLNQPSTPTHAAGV
SMILES,IC50 (HUVEC [1]) [µM],IC50 (HUVEC [2]) [µM],other results
CCc1ccc2nc(C(c3ccc(OC)c(OC)c3)n3cc(CCN4CCCC4)nn3)sc2c1 (configuration not stated),70.3,2.84,–
CCc1ccc2nc(C(c3ccc(O)c(O)c3)n3cc(CCN(C)C)nn3)sc2c1 (configuration not stated),37.3,3.04,–
CCCNCCc1cn(C(c2ccc(OC)c(OC)c2)c2nc3ccc(CC)cc3s2)nn1 (configuration not stated),38.6,1.39,–
CCc1ccc2nc(C(c3ccc(O)c(O)c3)n3cc(CCN(C)C)nn3)oc2c1 (configuration not stated),> 100,> 20,–
CCc1ccc2nc(C(c3ccc(OC)c(OC)c3)n3cc(CCN(C)C)nn3)sc2c1 (configuration not stated),93.5,8.27,–
CCN(CC)CCNC(=O)c1c(C)[nH]c(/C=C2\C(=O)Nc3ccc(F)cc32)c1C [SUNITINIB],9.92,0.546,–
CN(C)CCc1cn(C(c2ccc(O)c(O)c2)C2Oc3ccc(/C=C/OS(=O)(=O)O)cc3O2)cn1 (configuration not stated),> 100,42.8,–
CCc1ccc2c(c1)OC(C(c1ccc(O)c(O)c1)n1cc(CCN(C)C)nn1)O2 (configuration not stated),95.9,28,–
CCc1ccc2nc(C(c3ccc(OC)c(OC)c3)n3cc(CCNC4CCCC4)nn3)sc2c1 (configuration not stated),19.4,1.02,–
CCc1ccc2cc(C(c3ccc(O)c(O)c3)n3cc(CCN(C)C)nn3)oc2c1 (configuration not stated),22,6.1,–
CCc1ccc2nc(C(c3ccc(OC)c(OC)c3)n3cc(CCN4CCOCC4)nn3)sc2c1 (configuration not stated),> 100,3.93,–
CCc1ccc2nc(C(c3ccc(OC)c(OC)c3)n3cc(CCN4CCCCC4)nn3)sc2c1 (configuration not stated),47.5,0.631,"Papp A→B at 10 µM [3]: 110 nm/s; remaining at 0.5 h, 1 µM [4]: 31%; inhibition [5]: Active; inhibition (HUVEC [6]): Active; inhibition [7]: > 40%; Activity (Danio rerio [8]): Non-Toxic; inhibition [9]: Active; inhibition [10]: Active; inhibition [11]: > 40%; Activity (HUVEC [12]): Dose-dependent effect; inhibition [13]: Active; remaining at 0.5 h, 10 µM [14]: 95%; inhibition [15]: Active; inhibition [16]: > 40%; inhibition (Danio rerio [17]): Dose-dependent effect; inhibition (HUVEC [2]): Dose-dependent effect; inhibition [18]: Active; inhibition [19]: Active"
